According to ChEMBL document CHEMBL4725473, “A Chemical Probe for the Methyl Transferase PRMT5 with a Novel Binding Mode” (ACS Med Chem Lett, 2020):
The source made the active and inactive calls. The rule behind the calls is not given here.

Tests used:
[1] = biological target: T1, PRMT5/MEP50 complex (Homo sapiens, UniProt O14744); assay: Inhibition of full-length human N-terminal FLAG-tagged PRMT5/full length N-terminal His6-tagged MEP50 (unknown origin) expressed in baculovirus infected Sf9 insect cells assessed as reduction of S-adenosyl-L-homocysteine formation using human recombinant histone H2A (1 to 130 residues) and S-adenosyl-L-methionine as substrate after 60 mins by rapidfire mass spectrometry analysis
T1 sequence (O14744 whole entry, the tested form may be a part): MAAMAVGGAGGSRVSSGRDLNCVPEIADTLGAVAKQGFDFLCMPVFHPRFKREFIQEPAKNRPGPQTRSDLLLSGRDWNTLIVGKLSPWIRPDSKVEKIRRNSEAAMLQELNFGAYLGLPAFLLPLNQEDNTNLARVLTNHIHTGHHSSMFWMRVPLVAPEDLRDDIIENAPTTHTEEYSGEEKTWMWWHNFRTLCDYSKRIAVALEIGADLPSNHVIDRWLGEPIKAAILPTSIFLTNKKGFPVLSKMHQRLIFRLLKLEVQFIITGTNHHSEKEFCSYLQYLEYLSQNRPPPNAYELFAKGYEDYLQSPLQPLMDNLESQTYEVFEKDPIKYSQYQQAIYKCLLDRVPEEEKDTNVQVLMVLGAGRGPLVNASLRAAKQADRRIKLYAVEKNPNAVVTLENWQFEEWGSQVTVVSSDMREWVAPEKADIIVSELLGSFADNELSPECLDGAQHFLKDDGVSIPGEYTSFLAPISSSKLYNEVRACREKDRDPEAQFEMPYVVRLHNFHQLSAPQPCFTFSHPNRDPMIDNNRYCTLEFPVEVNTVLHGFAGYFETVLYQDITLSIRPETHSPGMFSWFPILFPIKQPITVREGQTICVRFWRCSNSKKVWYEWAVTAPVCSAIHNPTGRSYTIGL
T1 sequence (Q9BQA1 whole entry, further chain, the tested form may be a part): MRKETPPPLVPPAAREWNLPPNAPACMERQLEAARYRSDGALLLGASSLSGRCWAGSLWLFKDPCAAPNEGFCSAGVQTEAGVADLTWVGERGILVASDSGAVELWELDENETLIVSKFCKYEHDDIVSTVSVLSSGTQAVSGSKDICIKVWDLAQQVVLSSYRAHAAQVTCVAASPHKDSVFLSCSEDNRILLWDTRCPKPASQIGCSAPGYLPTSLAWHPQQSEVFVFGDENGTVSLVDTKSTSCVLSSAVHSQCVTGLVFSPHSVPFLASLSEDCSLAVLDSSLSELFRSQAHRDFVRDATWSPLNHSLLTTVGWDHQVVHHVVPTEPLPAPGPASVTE
Method in brief: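 PRMT5–MEP50 complex at 5.0 nM in assay; recombinant human histone H2A as substrate. Read-out is the decrease in SAM→SAH conversion, measured by RapidFire high-throughput mass spectrometry. IC50 reported as mean of n ≥ 2.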

[2] = biological target: Protein arginine N-methyltransferase 5 (Homo sapiens, UniProt O14744); assay: Inhibition of PRMT5 in human A549 cells assessed as reduction in arginine dimethylation of SmD1/3 after 48 hrs by Hoechst Stain/ CellMask Deep Red Stain based immunohistochemistry method; format: cell-based
Sequence of Protein arginine N-methyltransferase 5 (O14744 whole entry): as the sequence (O14744 whole entry, the tested form may be a part) above
Method in brief: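 A549 cells treated with compound for 48 h (2 days). Symmetric arginine dimethylation of SmD1/3 measured by immunofluorescence microscopy as the nuclear/cytoplasmic intensity ratio, normalized to DMSO control. Concentration–response curves; mean ± SE of at least three replicates (n ≥ 3).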

[3] = biological target: T2, PRMT5/MEP50 complex (Homo sapiens) (UniProt O14744+Q9BQA1); assay: Competitive inhibition of full-length human N-terminal FLAG-tagged PRMT5/full length N-terminal His6-tagged MEP50 (unknown origin) expressed in baculovirus infected Sf9 insect cells assessed as reduction of S-adenosyl-L-homocysteine formation using varying concentrations of human recombinant histone H2A (1 to 130 residues) and S-adenosyl-L-methionine as substrate after 80 mins by rapidfire mass spectrometry analysis
[4] = biological target: T2, PRMT5/MEP50 complex (Homo sapiens); assay: Non-competitive inhibition of full-length human N-terminal FLAG-tagged PRMT5/full length N-terminal His6-tagged MEP50 (unknown origin) expressed in baculovirus infected Sf9 insect cells assessed as reduction of S-adenosyl-L-homocysteine formation using human recombinant histone H2A (1 to 130 residues) and varying concentrations of S-adenosyl-L-methionine as substrate after 80 mins by rapidfire mass spectrometry analysis
[5] = test system: A549; assay: Cytotoxicity against human A549 cells assessed as cell viability up to 10 uM incubated for 48 hrs by Hoechst staining based fluorescence microscopic analysis; settings: a549, 48 h
[6] = biological target: Histone-lysine N-methyltransferase EHMT2 (Homo sapiens) (UniProt Q96KQ7); assay: Inhibition of N-terminal GST-fused recombinant human EHMT2 (786 to 1210 residues) expressed in Escherichia coli using histone H3 (1 to 21) as substrate at 10 uM by radiometric HotSpot assay relative to control
Method in brief: (§1)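 Selectivity panel of 21 purified recombinant human arginine and lysine methyltransferases. Compound tested at a single 10 μM concentration; percent inhibition of each enzyme reported.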

[7] = biological target: T1, PRMT5/MEP50 complex; assay: Binding affinity to N-terminal FLAG-tagged human PRMT5 (1 to 637 residues)/N-terminal thrombin His-tagged MEP50 (2 to 342 residues) expressed in baculovirus infected Sf21 cells by streptavidin coated sensor chip based surface plasmon resonance analysis
[8] = species on record: Homo sapiens; assay: Inhibition of recombinant human N-terminal His-tagged MLL1 (3745 to 3969 residues)/human WDR5 (22 to 334)/human RbBP5 (1 to 538)/human Ash2L (2 to 534)/human DPY30 (1 to 99) expressed in Escherichia coli using nucleosome as substrate at 10 uM by radiometric HotSpot assay relative to control; method in brief: as §1
[9] = biological target: Histone-lysine N-methyltransferase PRDM9 (Homo sapiens) (UniProt Q9NQV7); assay: Inhibition of recombinant human N-terminal GST-tagged PRDM9 (2 to 414 residues) expressed in baculovirus infected Sf9 cells using histone H3 as substrate at 10 uM by radiometric HotSpot assay relative to control; method in brief: as §1
[10] = biological target: N-lysine methyltransferase SMYD2 (Homo sapiens) (UniProt Q9NRG4); assay: Inhibition of recombinant human N-terminal His-tagged SMYD2 (2 to 433 residues) expressed in Escherichia coli using histone H4 as substrate at 10 uM by radiometric HotSpot assay relative to control; method in brief: as §1
[11] = biological target: Histone-lysine N-methyltransferase KMT5B (Homo sapiens) (UniProt Q4FZB7); assay: Inhibition of recombinant human N-terminal GST-tagged SUV420H1 (2 to 393 residues ) expressed in baculovirus infected Sf9 cells using core histone as substrate at 10 uM by radiometric HotSpot assay relative to control; method in brief: as §1
Sequence of Histone-lysine N-methyltransferase KMT5B (Homo sapiens) (Q4FZB7 whole entry, looked up, the tested form may be a part): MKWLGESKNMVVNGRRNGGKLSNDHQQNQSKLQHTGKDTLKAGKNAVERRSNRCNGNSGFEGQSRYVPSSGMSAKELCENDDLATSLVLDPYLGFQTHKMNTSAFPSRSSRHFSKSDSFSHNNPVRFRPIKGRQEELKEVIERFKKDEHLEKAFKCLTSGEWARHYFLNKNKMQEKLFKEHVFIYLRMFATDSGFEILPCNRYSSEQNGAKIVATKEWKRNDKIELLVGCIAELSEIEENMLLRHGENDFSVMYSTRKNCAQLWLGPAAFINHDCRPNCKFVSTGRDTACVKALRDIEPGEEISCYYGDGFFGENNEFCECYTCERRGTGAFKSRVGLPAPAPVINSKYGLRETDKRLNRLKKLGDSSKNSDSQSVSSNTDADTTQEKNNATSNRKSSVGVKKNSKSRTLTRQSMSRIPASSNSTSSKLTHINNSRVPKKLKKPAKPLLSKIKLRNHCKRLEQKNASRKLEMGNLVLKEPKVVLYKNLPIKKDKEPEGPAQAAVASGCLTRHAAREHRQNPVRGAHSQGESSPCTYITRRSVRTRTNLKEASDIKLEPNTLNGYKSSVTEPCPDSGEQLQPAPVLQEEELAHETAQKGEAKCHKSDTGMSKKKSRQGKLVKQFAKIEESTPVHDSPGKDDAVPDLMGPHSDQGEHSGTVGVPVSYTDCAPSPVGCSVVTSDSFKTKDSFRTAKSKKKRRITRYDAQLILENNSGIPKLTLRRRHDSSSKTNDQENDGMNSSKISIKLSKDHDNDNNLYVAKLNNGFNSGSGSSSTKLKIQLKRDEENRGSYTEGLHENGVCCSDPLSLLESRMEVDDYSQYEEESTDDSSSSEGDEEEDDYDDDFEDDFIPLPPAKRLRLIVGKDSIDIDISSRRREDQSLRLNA

[12] = biological target: Histone-lysine N-methyltransferase SETD7 (Homo sapiens) (UniProt Q8WTS6); assay: Inhibition of recombinant human full length C-terminal His-tagged SETD7 expressed in Escherichia coli using core histone as substrate at 10 uM by radiometric HotSpot assay relative to control; method in brief: as §1
Sequence of Histone-lysine N-methyltransferase SETD7 (Homo sapiens) (Q8WTS6 whole entry, the tested form may be a part): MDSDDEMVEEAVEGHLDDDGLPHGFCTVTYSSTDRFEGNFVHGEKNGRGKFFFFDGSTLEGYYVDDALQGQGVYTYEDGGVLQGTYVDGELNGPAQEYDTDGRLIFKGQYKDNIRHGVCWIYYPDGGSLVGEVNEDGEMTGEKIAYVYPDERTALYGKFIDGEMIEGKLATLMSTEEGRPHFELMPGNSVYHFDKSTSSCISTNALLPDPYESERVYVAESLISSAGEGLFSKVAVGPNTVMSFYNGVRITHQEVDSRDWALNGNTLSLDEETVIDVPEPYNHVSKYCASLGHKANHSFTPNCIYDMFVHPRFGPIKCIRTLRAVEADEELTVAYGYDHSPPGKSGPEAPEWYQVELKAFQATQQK

[13] = biological target: N-lysine methyltransferase KMT5A (Homo sapiens) (UniProt Q9NQR1); assay: Inhibition of recombinant human GST-tagged SETD8 (195 to 352 residues) expressed in Escherichia coli using nucleosome as substrate at 10 uM by radiometric HotSpot assay relative to control; method in brief: as §1
[14] = species on record: Homo sapiens; assay: Inhibition of recombinant human N-terminal His-tagged EZH2 (2 to 746)/human recombinant AEBP2 (2 to 517)/human recombinant EED (2 to 441)/human recombinant RbAp48 (2 to 425)/human recombinant SUZ12 (2 to 739) expressed in baculovirus infected insect cells using core histone as substrate at 10 uM by radiometric HotSpot assay relative to control; method in brief: as §1
[15] = biological target: Histone-lysine N-methyltransferase SETD1B (Homo sapiens) (UniProt Q9UPS6); assay: Inhibition of recombinant human N- terminal GST-tagged SET1B (1629 to 1923 residues) expressed in Escherichia coli using core histone as substrate at 10 uM by radiometric HotSpot assay relative to control; method in brief: as §1
[16] = biological target: Histone-lysine N-methyltransferase 2D (Homo sapiens) (UniProt O14686); assay: Inhibition of recombinant human N- terminal His-tagged MLL2 (5319 to 5537 residues) expressed in Escherichia coli using core histone as substrate at 10 uM by radiometric HotSpot assay relative to control; method in brief: as §1
[17] = biological target: Histone-lysine N-methyltransferase SUV39H1 (Homo sapiens) (UniProt O43463); assay: Inhibition of recombinant human N-terminal fusion protein tagged and C-terminal His-tagged SUV39H1 (44 to 412 residues) expressed in Escherichia coli using nucleosome as substrate at 10 uM by radiometric HotSpot assay relative to control; method in brief: as §1
[18] = biological target: Histone-lysine N-methyltransferase SUV39H2 (Homo sapiens) (UniProt Q9H5I1); assay: Inhibition of recombinant human C-terminal His-tagged SUV39H2 (48 to 410 residues) expressed in Escherichia coli using nucleosome as substrate at 10 uM by radiometric HotSpot assay relative to control; method in brief: as §1
[19] = biological target: Histone-lysine N-methyltransferase, H3 lysine-79 specific (Homo sapiens) (UniProt Q8TEK3); assay: Inhibition of recombinant human N-terminal GST-tagged DOT1L (1 to 416 residues) expressed in Escherichia coli using nucleosome as substrate at 10 uM by radiometric HotSpot assay relative to control; method in brief: as §1
[20] = biological target: T2, PRMT5/MEP50 complex (Homo sapiens); assay: Inhibition of recombinat human N-terminal Flag-tagged PRMT5 (2 to 637 residues)/ N-terminal His-tagged MEP50 (2 to 342 residues) (unknown origin) expressed in baculovirus infected Sf9 cells using recombinant human histone H2A (1 to 130 residues) as substrate at 10 uM by radiometric HotSpot assay relative to control; method in brief: as §1
[21] = biological target: Protein arginine N-methyltransferase 7 (Homo sapiens) (UniProt Q9NVM4); assay: Inhibition of recombinant human N-terminal His-tagged full length PRMT7 (2 to 692 residues) expressed in baculovirus system using GST-GAR as substrate at 10 uM by radiometric HotSpot assay relative to control; method in brief: as §1
[22] = biological target: Protein arginine N-methyltransferase 6 (Homo sapiens) (UniProt Q96LA8); assay: Inhibition of recombinant human His-tagged PRMT6 (2 to end residues) expressed in Escherichia coli using histone H3 as substrate at 10 uM by radiometric HotSpot assay relative to control; method in brief: as §1
[23] = biological target: Protein arginine N-methyltransferase 1 (Homo sapiens) (UniProt Q99873); assay: Inhibition of recombinant human GST-tagged PRMT1 (2 to end residues) expressed in Escherichia coli using histone H4 as substrate at 10 uM by radiometric HotSpot assay relative to control; method in brief: as §1
[24] = biological target: Protein arginine N-methyltransferase 3 (Homo sapiens) (UniProt O60678); assay: Inhibition of recombinant human His-tagged PRMT3 (2 to end residues) expressed in Escherichia coli using histone H4 as substrate at 10 uM by radiometric HotSpot assay relative to control; method in brief: as §1
[25] = biological target: Histone-arginine methyltransferase CARM1 (Homo sapiens) (UniProt Q86X55); assay: Inhibition of recombinant human FLAG-tagged PRMT4 (2 to end residues) expressed in FreeStyle HEK293-F cells using histone H3 as substrate at 10 uM by radiometric HotSpot assay relative to control; method in brief: as §1
[26] = biological target: Protein arginine N-methyltransferase 8 (Homo sapiens) (UniProt Q9NR22); assay: Inhibition of recombinant human N-terminal and C-terminal His-tagged PRMT8 (61 to 394 residues) expressed in Escherichia coli using histone H4 as substrate at 10 uM by radiometric HotSpot assay relative to control; method in brief: as §1
[27] = biological target: Histone-lysine N-methyltransferase SETD2 (Homo sapiens) (UniProt Q9BYW2); assay: Inhibition of recombinant human N-terminal GST-tagged SETD2 (1433 to 1711 residues) expressed in Escherichia coli using nucleosome as substrate at 10 uM by radiometric HotSpot assay relative to control; method in brief: as §1
Sequence of Histone-lysine N-methyltransferase SETD2 (Homo sapiens) (Q9BYW2 whole entry, the tested form may be a part): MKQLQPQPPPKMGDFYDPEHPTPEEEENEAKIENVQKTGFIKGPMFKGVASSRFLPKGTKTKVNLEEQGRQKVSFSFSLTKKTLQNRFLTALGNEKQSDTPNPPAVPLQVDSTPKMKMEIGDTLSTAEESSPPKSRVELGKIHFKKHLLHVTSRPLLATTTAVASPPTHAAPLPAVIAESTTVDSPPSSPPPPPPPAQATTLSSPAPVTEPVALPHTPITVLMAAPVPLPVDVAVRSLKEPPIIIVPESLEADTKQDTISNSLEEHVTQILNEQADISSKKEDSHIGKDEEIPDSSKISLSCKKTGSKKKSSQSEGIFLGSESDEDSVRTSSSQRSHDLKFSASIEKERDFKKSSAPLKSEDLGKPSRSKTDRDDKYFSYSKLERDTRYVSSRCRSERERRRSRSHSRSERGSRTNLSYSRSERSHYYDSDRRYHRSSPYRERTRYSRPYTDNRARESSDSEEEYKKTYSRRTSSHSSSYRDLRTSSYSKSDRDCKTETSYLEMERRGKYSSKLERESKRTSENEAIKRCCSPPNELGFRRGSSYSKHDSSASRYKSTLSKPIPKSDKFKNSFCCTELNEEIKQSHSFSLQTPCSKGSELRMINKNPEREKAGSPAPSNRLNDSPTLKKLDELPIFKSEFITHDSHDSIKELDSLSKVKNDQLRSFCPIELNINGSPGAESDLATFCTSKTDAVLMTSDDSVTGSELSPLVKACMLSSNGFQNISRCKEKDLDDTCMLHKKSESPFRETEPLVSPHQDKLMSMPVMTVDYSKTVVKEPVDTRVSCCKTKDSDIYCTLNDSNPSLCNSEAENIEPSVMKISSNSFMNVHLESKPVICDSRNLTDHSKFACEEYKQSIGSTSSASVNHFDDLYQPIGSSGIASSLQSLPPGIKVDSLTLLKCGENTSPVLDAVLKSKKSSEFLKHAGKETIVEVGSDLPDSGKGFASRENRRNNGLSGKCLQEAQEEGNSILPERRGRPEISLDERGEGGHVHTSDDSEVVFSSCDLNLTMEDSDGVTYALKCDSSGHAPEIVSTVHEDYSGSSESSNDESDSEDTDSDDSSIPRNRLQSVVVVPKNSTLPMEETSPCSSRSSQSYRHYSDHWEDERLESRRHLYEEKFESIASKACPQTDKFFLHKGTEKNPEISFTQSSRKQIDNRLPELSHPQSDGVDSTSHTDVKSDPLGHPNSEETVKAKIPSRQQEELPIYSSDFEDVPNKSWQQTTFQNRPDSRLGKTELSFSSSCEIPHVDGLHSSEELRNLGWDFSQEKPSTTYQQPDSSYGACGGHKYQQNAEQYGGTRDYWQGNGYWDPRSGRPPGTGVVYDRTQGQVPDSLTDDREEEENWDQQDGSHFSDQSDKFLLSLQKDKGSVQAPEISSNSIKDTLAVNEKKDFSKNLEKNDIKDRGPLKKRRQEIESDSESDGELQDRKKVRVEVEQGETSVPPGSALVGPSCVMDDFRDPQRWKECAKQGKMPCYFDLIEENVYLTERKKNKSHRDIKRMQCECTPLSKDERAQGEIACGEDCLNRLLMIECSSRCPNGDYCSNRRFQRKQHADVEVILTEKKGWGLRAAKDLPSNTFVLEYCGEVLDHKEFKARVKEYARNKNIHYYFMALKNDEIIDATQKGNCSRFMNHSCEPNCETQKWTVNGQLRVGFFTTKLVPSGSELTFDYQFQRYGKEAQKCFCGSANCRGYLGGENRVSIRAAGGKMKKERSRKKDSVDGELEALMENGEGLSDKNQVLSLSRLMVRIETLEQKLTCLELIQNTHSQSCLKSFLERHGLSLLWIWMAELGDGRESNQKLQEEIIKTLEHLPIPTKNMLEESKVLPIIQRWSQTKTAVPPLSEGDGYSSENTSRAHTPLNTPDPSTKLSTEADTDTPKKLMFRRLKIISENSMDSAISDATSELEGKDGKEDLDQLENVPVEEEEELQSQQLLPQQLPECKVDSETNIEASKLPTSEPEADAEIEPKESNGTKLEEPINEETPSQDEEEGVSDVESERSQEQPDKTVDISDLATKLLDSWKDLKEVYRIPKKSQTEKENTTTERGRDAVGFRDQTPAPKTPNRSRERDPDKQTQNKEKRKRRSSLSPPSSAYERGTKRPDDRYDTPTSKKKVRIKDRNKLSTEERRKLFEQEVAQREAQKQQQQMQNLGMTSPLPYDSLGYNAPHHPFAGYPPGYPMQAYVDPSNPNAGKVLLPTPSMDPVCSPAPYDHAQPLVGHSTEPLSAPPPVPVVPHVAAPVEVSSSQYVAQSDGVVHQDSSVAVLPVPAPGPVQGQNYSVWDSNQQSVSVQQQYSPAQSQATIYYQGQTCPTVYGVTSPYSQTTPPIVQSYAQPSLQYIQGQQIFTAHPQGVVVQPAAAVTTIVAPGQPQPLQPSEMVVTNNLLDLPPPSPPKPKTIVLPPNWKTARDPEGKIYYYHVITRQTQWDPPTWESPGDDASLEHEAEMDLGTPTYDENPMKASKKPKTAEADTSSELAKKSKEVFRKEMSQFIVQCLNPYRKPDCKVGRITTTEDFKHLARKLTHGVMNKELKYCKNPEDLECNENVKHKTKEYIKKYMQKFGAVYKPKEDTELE

[28] = biological target: Histone-lysine N-methyltransferase, H3 lysine-36 specific (Homo sapiens) (UniProt Q96L73); assay: Inhibition of N-terminal His-tagged recombinant human NSD1 (1538 to 2696 residues) expressed in baculovirus infected insect cells using nucleosome as substrate at expressed in 10 uM by radiometric HotSpot assay relative to control; method in brief: as §1

## NCC[C@@H]1CCCN1C[C@H]1O[C@@H](n2cnc3c(N)ncnc32)[C@H](O)[C@@H]1O
[1]
  IC50: 83 nM
[2]
  IC50: 2400 nM

## Nc1ncnc2c1ncn2[C@@H]1O[C@H](CN2CCCC23CNC3)[C@@H](O)[C@H]1O
[1]
  IC50: 740 nM

## Nc1ncnc2c1ncn2[C@@H]1O[C@H](CN2CCC3(CCNCC3)CC2)[C@@H](O)[C@H]1O
[1]
  IC50: > 10000 nM

## Nc1ncnc2c1ncn2[C@@H]1O[C@H](CN2CCCC2)[C@@H](O)[C@H]1O
[1]
  IC50: 76000 nM
[2]
  IC50: > 10000 nM

## Nc1ncnc2c1ncn2[C@@H]1O[C@H](CN2CCC23CCNCC3)[C@@H](O)[C@H]1O
[1]
  IC50: 370 nM

## Nc1ncnc2c1ncn2[C@@H]1O[C@H](CN2CCC3(CCNC3)CC2)[C@@H](O)[C@H]1O
[1]
  IC50: > 10000 nM

## NCC[C@H]1CCCN1C[C@H]1O[C@@H](n2cnc3c(N)ncnc32)[C@H](O)[C@@H]1O
[1]
  IC50: 340 nM

## CC(=O)N1CCC2(CCCN2C[C@H]2O[C@@H](n3cnc4c(N)ncnc43)[C@H](O)[C@@H]2O)CC1
[1]
  IC50: > 10000 nM

## Nc1ncnc2c1ncn2[C@@H]1O[C@H](CN2CCC3(CCNCC3)C2)[C@@H](O)[C@H]1O
[1]
  IC50: 5400 nM

## Nc1ncnc2c1ncn2[C@@H]1O[C@H](CN2CCC23CNC3)[C@@H](O)[C@H]1O
[1]
  IC50: 5100 nM

## Nc1ncnc2c1ncn2[C@@H]1O[C@H](CN2CCCC23CCCCC3)[C@@H](O)[C@H]1O
[1]
  IC50: > 10000 nM

## Nc1ncnc2c1ccn2[C@@H]1O[C@H](CN2CCCC23CCNCC3)[C@@H](O)[C@H]1O
[1]
  IC50: 9.5 nM
[2]
  IC50: 58 nM
[3]
  inhibition: Active
[4]
  inhibition: Active

## Nc1ncnc2c1ncn2[C@@H]1O[C@H](CN2CCCC23CCNCC3)[C@@H](O)[C@H]1O
[1]
  IC50: 52 nM
[2]
  IC50: 2300 nM
[5]
  Activity: Non-Toxic

## Nc1ncnc2c1ncn2[C@@H]1O[C@H](CN2CCCC23CCNC3)[C@@H](O)[C@H]1O (stereo in doubt; 3a)
[1]
  IC50: 3300 nM

## Nc1ncnc2c1ncn2[C@@H]1O[C@H](CN2CCC(N)CC2)[C@@H](O)[C@H]1O
[1]
  IC50: > 10000 nM

## Nc1ncnc2c1ncn2[C@@H]1O[C@H](CN2CCCC23CCNC3)[C@@H](O)[C@H]1O (stereo in doubt; 3b)
[1]
  IC50: 2700 nM

## CN1CCC2(CCCN2C[C@H]2O[C@@H](n3ccc4c(N)ncnc43)[C@H](O)[C@@H]2O)CC1
[6]
  inhibition: < 25%
[1]
  IC50: 48 nM
[2]
  IC50: 200 nM
[7]
  Kd: 7.6 nM
[8]
  inhibition: < 25%
[9]
  inhibition: < 25%
[10]
  inhibition: < 25%
[11]
  inhibition: < 25%
[12]
  inhibition: < 25%
[13]
  inhibition: < 25%
[14]
  inhibition: < 25%
[15]
  inhibition: < 25%
[16]
  inhibition: < 25%
[17]
  inhibition: < 25%
[18]
  inhibition: < 25%
[3]
  inhibition: Active
[4]
  inhibition: Active
[19]
  inhibition: < 25%
[20]
  inhibition: > 90%
[21]
  inhibition: < 25%
[22]
  inhibition: < 25%
[23]
  inhibition: < 25%
[24]
  inhibition: < 25%
[25]
  inhibition: < 25%
[26]
  inhibition: < 25%
[27]
  inhibition: < 25%
[28]
  inhibition: < 25%

## Nc1ncnc2c1ncn2[C@@H]1O[C@H](CN2CCCC3(CNC3)C2)[C@@H](O)[C@H]1O
[1]
  IC50: 530 nM
